CHRM4 antagonist: human M4 muscarinic receptor antagonists, primary screen, CHO cells, Fluo-8 calcium fluorescence; Muscarinic acetylcholine receptor M4 (Homo sapiens), P08173; CHO-hM4 cells, ACh EC80; inhibition, % at 3 µM; actives 0.73% (n = 360,000); AID 624125, 2012;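 active = inhibition above its plate's cutoff, the mean inhibition of sample wells plus 3 SD, cut at about 27% in these data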;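 also: 0% = acetylcholine EC80 with DMSO and 100% = DMSO without agonist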
Target sequence (P08173 whole entry, looked up): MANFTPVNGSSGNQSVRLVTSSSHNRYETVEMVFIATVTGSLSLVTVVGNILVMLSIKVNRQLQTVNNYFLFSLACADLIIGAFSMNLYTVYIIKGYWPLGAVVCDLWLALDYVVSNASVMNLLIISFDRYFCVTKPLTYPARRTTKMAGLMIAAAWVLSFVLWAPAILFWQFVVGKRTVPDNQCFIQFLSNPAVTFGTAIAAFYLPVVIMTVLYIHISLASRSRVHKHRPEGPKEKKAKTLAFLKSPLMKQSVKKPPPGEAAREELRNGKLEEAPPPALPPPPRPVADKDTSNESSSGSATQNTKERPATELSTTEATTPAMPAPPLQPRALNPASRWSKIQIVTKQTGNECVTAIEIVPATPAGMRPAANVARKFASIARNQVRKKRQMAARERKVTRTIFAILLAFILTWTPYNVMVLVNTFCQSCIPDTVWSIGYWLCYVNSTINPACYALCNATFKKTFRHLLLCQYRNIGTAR
CHRM4 agonist: human M4 muscarinic receptor agonists, primary screen, CHO-K1 cells, Fluo-8 calcium fluorescence; activation, % at 3 µM; Muscarinic acetylcholine receptor M4 (Homo sapiens), P08173; actives 0.14% (n = 360,000); CHO-K1 hM4/Gqi5; vehicle 0%, full acetylcholine response 100%;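 active = activation above the run mean over all test wells plus 3 SD, cut at about 32% in these data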;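 also: peak over basal fluorescence ratio per well then scaled between controls; 0% = DMSO wells and 100% = acetylcholine at EC100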
CHRM5 antagonist: human M5 muscarinic receptor antagonists, primary screen, CHO cells, Fluo-8 calcium fluorescence | CHO-hM5 cells, ACh EC80 | Muscarinic acetylcholine receptor M5 (Homo sapiens), P08912 | AID 624040, 2012 | actives 0.59% (n = 360,000) | inhibition, % at 3 µM;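 active = inhibition above a per-plate cutoff, the mean of that plate's test compounds plus 3 SD, cut at about 27% in these data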;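 also: 0% = acetylcholine EC80 with DMSO and 100% = DMSO without agonist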
M5 ag: human M5 muscarinic receptor agonists, primary screen, CHO-K1 cells, Fluo-8 calcium fluorescence | actives 0.19% (n = 360,000) | activation, % at 3 µM | Muscarinic acetylcholine receptor M5 (Homo sapiens), P08912 | CHO-K1 hM5 cells; 0% DMSO wells, 100% maximal acetylcholine response;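 active = activation above the run's mean over test compounds plus 3 SD, cut at about 23% in these data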;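 also: signal is peak over basal fluorescence ratio across the kinetic read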
CHRM5 PAM: human M5 muscarinic receptor positive allosteric modulators, primary screen, CHO-K1 cells, Fluo-8 calcium fluorescence; AID 624038, 2012; CHO-K1 hM5, ACh EC20 PAM; 0% = ACh EC20, 100% = ACh EC100; Muscarinic acetylcholine receptor M5 (Homo sapiens), P08912; activation, % at 3 µM; actives 0.3% (n = 360,000);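 active = activation above the run cutoff, the mean activation of all test compounds plus 3 SD, cut at about 18% in these data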
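Probe or stimulus: acetylcholine, EC20 level; Assay system: human M5 receptor in CHO-K1 cells; Schedule: compound preincubation 140 s before EC20 acetylcholine addition; Technique: intracellular calcium via Fluo-8 fluorescence; Dosing: single-point, 3 µM nominal; Read-out basis: percent activation from peak-over-basal fluorescence ratio, scaled EC20-to-EC100 acetylcholine; Repeats: one well per compound, no replicates.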
M4 PAM: human M4 muscarinic receptor positive allosteric modulators, primary screen, CHO-K1 cells, Fluo-8 calcium fluorescence; Muscarinic acetylcholine receptor M4 (Homo sapiens), P08173; CHO-K1 hM4/Gqi5, ACh EC20; 0% = ACh EC20, 100% = maximal ACh; activation, % at 3 µM; actives 0.4% (n = 360,000); AID 624126, 2012;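 active = activation above its plate's cutoff, the mean activation of sample wells plus 3 SD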
* hit, by the source's call. Rows were chosen to be rich in hits. Some 1.9% of all compounds tested hit in one or more screens of this group.

SMILES | CHRM4 antagonist | CHRM4 agonist | CHRM5 antagonist | M5 ag | CHRM5 PAM | M4 PAM
C(=C\c1ccccc1)/CN1CCN(C(c2nnnn2C2CCCC2)C2CC2)CC1 (stereo unspecified) | -4 | 0 | 6 | -8 | -4 | -4
O=C(Nc1ccccc1)c1ccccc1OCC(O)CN1C(=O)c2ccccc2S1(=O)=O (stereo unspecified) | 32* | 19 | 22 | 4 | -20 | -20
COc1ccc(C(C(=O)NC2CCCC2)N(C(=O)c2ccco2)c2cc3c(cc2C(C)=O)OCO3)cc1OC (stereo unspecified) | -17 | 2 | 2 | -2 | 6 | -2
CCN1CCN(CC(=O)N2N=C(c3cccs3)CC2c2ccc(OC)c(OC)c2)C(=O)C1=O (stereo unspecified) | -12 | 0 | 6 | -2 | 6 | 1
CN1CCC(N(C)CC(O)c2ccccc2)CC1 (stereo unspecified) | -3 | 1 | 4 | 1 | 4 | 1
O=C(CN1C(=O)COc2ccccc21)NCCN1CCC(Cc2ccccc2)CC1 | 28* | 15 | 10 | -5 | -16 | -30
CCOC(=O)C1CCN(c2ncnc3c2cnn3-c2ccc(Cl)cc2)CC1 | -3 | 1 | -14 | 0 | 19* | 4
CC1CCCC(NC(=O)CCCCCn2c(=S)[nH]c3ccsc3c2=O)C1C (stereo unspecified) | -1 | 2 | 12 | -1 | -5 | -1
COc1ccc(Cl)cc1NC(=O)c1nnn(CC(=O)Nc2ccc3c(c2)OCO3)c1N | 9 | 2 | -9 | -3 | 3 | 20*
O=C1CNC(c2ccccc2)C(c2ccccc2)N1 (stereo unspecified) | -8 | 0 | 10 | 0 | -4 | 4
CC1(C)Cc2c(ccc3ccccc23)C2=C(C(=O)N3CCCC3)C(=O)C(=O)N21 | -4 | -2 | 17 | 7 | -2 | 18*
COc1ccc(NC(=O)CN(C)C(=O)CCC2CCCC2)cc1 | -3 | 1 | 30* | -1 | -8 | 1
CCc1noc(C)c1C(=O)N(CCC(C)C)c1c(N)n(Cc2ccccc2)c(=O)[nH]c1=O | -6 | 1 | 3 | -1 | 3 | 16
COc1ccc2c(c1)Cc1sc(NC(=O)c3ccco3)nc1-2 | -14 | 2 | 4 | 9 | -15 | 27*
CC(Nc1ncnc2sccc12)c1ccccc1 (stereo unspecified) | 14 | 13 | 33* | 6 | -12 | -4
COc1ccc(-n2c(SCC(=O)N(C)C3CCS(=O)(=O)C3)nc3ccc(O)cc3c2=O)cc1OC (stereo unspecified) | 0 | 1 | 29* | -2 | -8 | -1
CC(C)CN(CCNC(=O)CC1Oc2ccccc2NC1=O)CC(C)C (stereo unspecified) | -6 | 1 | -5 | -4 | 2 | 4
O=C(NNc1ccc(F)cc1F)c1c(F)cccc1Cl | -6 | 1 | -15 | 5 | 9 | -9
O=C(OCCN1CCCCC1)c1ccccc1Br | 6 | 11 | 21 | -4 | -11 | -16
CCOc1ccccc1N(CC(=O)N1CCN(Cc2ccccc2)CC1)S(=O)(=O)c1ccccc1 | 0 | 4 | 2 | 0 | -2 | -6
CCCCN(CC)C(=O)c1cc2cc3ccc(OC)cc3nc2o1 | 5 | 3 | -1 | 17 | 42* | 14
CCOC(=O)c1ccc(NC(=O)Nc2nncs2)cc1 | 1 | 5 | -4 | 4 | -3 | -6
Fc1ccc(-[n+]2nc(Nc3ccccc3)sc2-c2c3ccccc3cc3ccccc23)cc1 | 9 | 16 | 39* | 36* | -20 | -3
CN(C(=O)c1ccccn1)C1(C(=O)NC2CCCCC2)CCCCC1 | -4 | -1 | 6 | -9 | 17 | -2
CCOc1ccc(S(=O)(=O)N2CCC(C(=O)N3CCOCC3)CC2)cc1C | -4 | 2 | 12 | -2 | -1 | -3
SMILES | CHRM4 antagonist | CHRM4 agonist | CHRM5 antagonist | M5 ag | CHRM5 PAM | M4 PAM
O=C(C[n+]1ccccc1)Nc1ccc(Oc2ccccc2)cc1 | 47* | -1 | 6 | -15 | -26 | -26
O=C(c1ccc(Cl)cc1)C1CCN(C(=S)Nc2ccccc2)CC1 | -7 | 1 | 3 | 1 | 2 | 4
CC(C)C[C@H]1CN(CCCC[C@H]2CNC(=O)C(=O)N2CCC2CCCCC2)C(=O)C(=O)N1CC1CCCCC1 | 1 | 0 | -1 | -1 | 1 | 1
COc1ccc(CC(C)NCC(O)c2ccc(O)c(NC=O)c2)cc1 (stereo unspecified) | -5 | 0 | 0 | -2 | -4 | 9
O=C(Cc1ccccc1Cl)c1ccccc1 | -15 | 1 | -2 | -2 | 9 | 27*
CC1CCC2(CC1)NC(=O)N(CC(=O)N1CCOCC1)C2=O (stereo unspecified) | -10 | 1 | 6 | 4 | 4 | 3
CC1CN(C(=O)c2ccc(S(=O)(=O)Nc3cccc(C(F)(F)F)c3)cc2)CC(C)O1 (stereo unspecified) | -11 | 12 | 3 | 28* | -4 | -2
CCN(CC)CCN1C(=O)/C(=C\c2ccc(Cl)c([N+](=O)[O-])c2)SC1=Nc1ccc(OC)cc1 | 19 | 3 | 30* | -4 | 1 | -18
S=C1NCN(Cc2ccco2)CN1 | 4 | 2 | -5 | 5 | 23* | 6
CCOc1ccc(C2NCCc3cc(OC)c(OC)cc32)cc1OC (stereo unspecified) | -11 | 1 | -2 | -2 | 8 | 14*
O=C(COc1ccccc1)Nc1cccc(-c2nn[nH]n2)c1 | -6 | 1 | -4 | -2 | 2 | 5
CCN(CC)c1ccc(/C=C/C(=O)c2ccc(Br)cc2)cc1 | 67* | 94* | 67* | 113* | -18 | -17

Screens (PubChem BioAssay)
